The EternaBench riboswitch data

Test system: MS2 coat protein
Test: apparent Kd, MS2 coat protein; higher = weaker binding; RNA-MaP array; FMN 200 µM where present
Method in brief: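 Two titrations, one without ligand and one with constant ligand, were run with SNAP-549-labelled MS2 coat protein from 0.7 or 1.5 nM, doubling to 3 µM. The targets were designs transcribed by stalled E. coli RNA polymerase on Illumina sequencing-chip clusters, in 100 mM Tris-HCl pH 7.5, 80 mM KCl, 4 mM MgCl2, BSA, DTT, yeast tRNA and Tween-20. The apparent Kd is the median of filtered per-cluster binding-curve fits, with green signal normalised to red-channel RNA signal and control-cluster median Fmax.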

[1] = designed as: ON switch for flavin mononucleotide, no ligand
[2] = ligand present: flavin mononucleotide, designed as: ON switch for flavin mononucleotide
[3] = designed as: OFF switch for flavin mononucleotide, no ligand
[4] = ligand present: flavin mononucleotide, designed as: OFF switch for flavin mononucleotide

## AGCUACGUUUCGUAGCAGCUAGGUGAGGAUAUCCUUAUACAUGAGGAUCACCCAUGUUAGCCAUGGGAGAAGGCGCCUAGAAAG
[1]
  apparent Kd: 328 nM
[2]
  apparent Kd: 24.8 nM

## UGUCGGAGCACAGGAUAUUACAUGAGGAUCACCCAUGUAUGAACCAAUAGCUGGAAACAGCAAUGUAAGAAGGCUGCUCCGACA
[3]
  apparent Kd: 5.6 nM
[4]
  apparent Kd: 5.71 nM

## AUGCUAUACGAAGGAUAUGGUUACAUGAGGAUCACCCAUGUUAUUCUUGUUUUCUUGUUUAUGUUCCAGAAGGUCGUAUAGCUA
[3]
  apparent Kd: 47.3 nM
[4]
  apparent Kd: 38.2 nM

## UUGGACGUCGUAGGAUAUGUAUGAUAUUCCUACAUGAGGAUCACCCAUGUUGACAUGGAAGAAGGACAGAAGGACGAUGUCCAU
[1]
  apparent Kd: 5.8 nM
[2]
  apparent Kd: 4.56 nM

## AUCUCCUCUGUCAGGAUAUAUAAACUGUUGCAGUGGUAGAAGGGACAUGAGGAUCACCCAUGUAAUAUAAAUAA
[3]
  apparent Kd: 25.6 nM
[4]
  apparent Kd: 71.5 nM

## UCUCGAUGUGUAGGAUAUCUGAUCACUAUGACAAGAGAAGGGCACAUGAGGAUCACCCAUGUGGAGGACCACUGGUUCAGAUUA
[3]
  apparent Kd: 35.8 nM
[4]
  apparent Kd: 64.9 nM

## GUCAGCUCGUGAGGAUAUACAACACUGCUUCGGCAGUGCAUUAAGAUCACAUGAGGAUCACCCAUGUAGAAGGCACGAGCUGAU
[3]
  apparent Kd: 15 nM
[4]
  apparent Kd: 313 nM

## GUAGCUAUCGGAGGAUAUUCAUAGCCGAAAGGCACAUGAGGAUCACCCAUGUGGCGAAAGCCUUGGGAGAAGGCCGAUAGCUAC
[1]
  apparent Kd: 270 nM
[2]
  apparent Kd: 18.7 nM

## GAAUAACAUGAGGAUCACCCAUGUGAUUCGCAUGUAGGAUAUGGGCACGCGCCCGCGUGUCCAGAAGGACAGGCUA
[1]
  apparent Kd: 154 nM
[2]
  apparent Kd: 130 nM

## GGGUAAAUCGGAGGAUAUCAUGUAAAUACAUGAGGAUCACCCAUGUCGAUGGAGACAUCGGAGAUUGAGAAGGCCGAUGUACCG
[1]
  apparent Kd: 175 nM
[2]
  apparent Kd: 9.42 nM

## CUUUUGUGAGGAUAUCUGUAGUAAAAAAAUAAAAUUACUACUGAGAAGGCACAUGAGGAUCACCCAUGUUCCUC
[3]
  apparent Kd: 39.6 nM
[4]
  apparent Kd: 181 nM

## CUUAUACAUGAGGAUCACCCAUGUUAGGAUAUUCGCCCGCAUUGGAAGUCCGGUCUUGGAAGAAGGAACGUGGG
[3]
  apparent Kd: 36.8 nM
[4]
  apparent Kd: 59.1 nM

## AUGAGGUCAGGAUAUGCAUGGCGGGACUUGCGUCGUGGCGUGCAGAAGGGACAUGAGGAUCACCCAUGUGGAGG
[3]
  apparent Kd: 177 nM
[4]
  apparent Kd: 249 nM

## UAAACAUGAGGAUCACCCAUGUAAAGAUCGGUAGUAGAGAGUGAGGAUAUACUAAAUUUUAUGGAGUAGAAGGCACUGGGUUCU
[1]
  apparent Kd: 40.1 nM
[2]
  apparent Kd: 32.3 nM

## GGAGCACACAUUAACAUGAGGAUCACCCAUGUCAAAAGACAUGAGGAUAUGGUUCCGAAAAGGAUCCAGAAGGCAUGGUGCUCC
[1]
  apparent Kd: 356 nM
[2]
  apparent Kd: 15.5 nM

## AUCAGCUCGUCAGGAUAUACAUCACUGCGUCAGCAGUGUGGUAAGAUCACAUGAGGAUCACCCAUGUAGAAGGGACGAGCUGAU
[3]
  apparent Kd: 13.9 nM
[4]
  apparent Kd: 252 nM

## ACUACUUAGUGAGGAUAUACAUAAUUUAUAACUGUAGAAGGCACAAACCUCAAUACAUGAGGAUCACCCAUGUUUUAUAUCUAU
[3]
  apparent Kd: 32.7 nM
[4]
  apparent Kd: 46.4 nM

## GAAUAAUUGAUCCAAUUUAACUACAUGAGGAUCACCCAUGUGCAGGAUAUCGUAAUAUUUAUUUUCGAGAAGGGCAAGAACGGU
[3]
  apparent Kd: 162 nM
[4]
  apparent Kd: 320 nM

## AGCAAAAUAAGCAAGGAUAUGUAAUUUGGCACAUGAGGAUCACCCAUGUCAAUCCAUUUUUUUGAACAGAAGGUGCAUUUUUUUU
[1]
  apparent Kd: 38.2 nM
[2]
  apparent Kd: 32.1 nM

## AAAACAUGAGGAUCACCCAUGUAUAGAGCGGUUAAUAAAGGUGAGGAUAUACUAAAUUUUAUAUAGUAGAAGGCACUGGGUACU
[1]
  apparent Kd: 26.7 nM
[2]
  apparent Kd: 30.5 nM

## AAGGCGGCUCAGGCCGAGUUUCGCAGAAGGGCACAUGAGGAUCACCCAUGUACCUGGUCUGAUGUGCAGGAUAUGUGAGUCAGC
[3]
  apparent Kd: 5.6 nM
[4]
  apparent Kd: 10.4 nM

## AAUUAAUUAAUACAUGAGGAUCACCCAUGUAAUUAUUAGAUCAAGGAUAUCAGCUCGAAUAGAGCUGAGAAGGUGAUCACAUGU
[1]
  apparent Kd: 475 nM
[2]
  apparent Kd: 111 nM

## UUUUUACAUGAGGAUCACCCAUGUCAGGAUAUGAUUAUAUUUUAUUAUUUUAUUUUUUUCAGAAGGGACUAUUA
[3]
  apparent Kd: 117 nM
[4]
  apparent Kd: 56.9 nM

## UUUAAGUCAGGAUAUCGUUAAUUUAAUUAAUUAUUUUAAUUCGAGAAGGGACAUGAGGAUCACCCAUGUAAUUU
[3]
  apparent Kd: 36.8 nM
[4]
  apparent Kd: 60.2 nM

## UGUUUUUAUGUAAGGAUAUGGGUUUGGUUGCGGGCUUAGAAGGUACAUGAGGAUCACCCAUGUAUUUUGUGCAU
[3]
  apparent Kd: 31.6 nM
[4]
  apparent Kd: 35.5 nM

## UAUUUAUAGCAAGGAUAUGAUUAUUAUUAUUUAUCAGAAGGUGCACAUGAGGAUCACCCAUGUUUUAUAUAUAAUAAUUUAAUU
[3]
  apparent Kd: 113 nM
[4]
  apparent Kd: 30.6 nM

## UUCAUGUGAGGAUAUGCGGCGGCAGGUGGGCCUGUCGCUGAGCAGAAGGCACAUGAGGAUCACCCAUGUGCUCC
[3]
  apparent Kd: 34.3 nM
[4]
  apparent Kd: 59.7 nM

## UUGGACGUCGUAGGAUAUGUAGGAUCUUCCUACAUGAGGAUCACCCAUGUUGACAUGGAAGAAGGACAGAAGGACGAUGUCCAU
[1]
  apparent Kd: 6.88 nM
[2]
  apparent Kd: 4.77 nM

## GUAGCAUACCGAGGAUAUCUAUAUAAUAAACAAACAUGAGGAUCACCCAUGUGGCGAAAGCCAAGGGAGAAGGCGGAAUGCUAC
[1]
  apparent Kd: 35.6 nM
[2]
  apparent Kd: 22.1 nM

## UUCAGCGAUCAAGGAUAUCUAUAAACAUGCGGACAUGAGGAUCACCCAUGUUGAUCACCCAUGUGGGAGAAGGUGAACAUGAGG
[1]
  apparent Kd: 174 nM
[2]
  apparent Kd: 72.9 nM

## ACGUGACGGUUCGCGAGUGGACGGAGAAGGCAGACAUGAGGAUCACCCAUGUGAGCCUGCUAUUCUGAGGAUAUCCGUUCGCAC
[3]
  apparent Kd: 25.7 nM
[4]
  apparent Kd: 130 nM

## ACGUGUCGUGUAGGAUAUGACACAGGAAACUGGUCAGAAGGACAUGAGGAUCACCCAUGUAGAGUGUGUAAGGAUGACGUAUGC
[3]
  apparent Kd: 52 nM
[4]
  apparent Kd: 199 nM

## GUAGCUAGUACAGGAUAUUAGUGUGUGUAAUAUUGAGAAGGGUACAUGAGGAUCACCCAUGUGAUCAAUCACUGUUAAGGUUGC
[3]
  apparent Kd: 80.4 nM
[4]
  apparent Kd: 64 nM

## GCCAUCGUAUGAGGAUAUGGCACCGAAACGGUGCCAGAAGGCAUGUCAAUCGACAUGAGGAUCACCCAUGUGUUAUCGAUGGCA
[1]
  apparent Kd: 305 nM
[2]
  apparent Kd: 25.1 nM

## AUCAGCUCGUCAGGAUAUACGUGACUGCGUCAGCAGUGUGGUAAGAUCACAUGAGGAUCACCCAUGUAGAAGGGACGAGCUGAU
[3]
  apparent Kd: 53.2 nM
[4]
  apparent Kd: 580 nM

## GCCAGAGCAGGAUAUCUAUAUUAUCACAUGAGGAUCACCCAUGUCCAGCGAAAGCUGGAGGGAGAAGGGCUCUGGC
[3]
  apparent Kd: 73.2 nM
[4]
  apparent Kd: 33.8 nM

## AUGAGAAUUGUUAGGAUAUCCGUAAGUAAGUACUGGGAGAAGGGACAUGAGGAUCACCCAUGUGAUAGCCGACU
[3]
  apparent Kd: 102 nM
[4]
  apparent Kd: 80.6 nM

## UAUAUAUAGGCAGGAUAUACAUGAAUAUAUAUGAUGUAGUAUGAUGUAACAUGAGGAUCACCCAUGUAGAAGGGCCAAUAUAUA
[3]
  apparent Kd: 48 nM
[4]
  apparent Kd: 152 nM

## UUGUACAUAGGAUAUAGUUGUUUGUACAUGAGGAUCACCCAUGUUAUGUAUCUUUUGCUUCUAGAAGGAUGUUCUU
[3]
  apparent Kd: 38.7 nM
[4]
  apparent Kd: 27.7 nM

## UACAAUCUAUCUGAGGAUAUCAUGAAAAAAACAUGAGGAUCACCCAUGUGCAGGAAAACUGCAUAUGAGAAGGCAGAUAGAUUGU
[1]
  apparent Kd: 770 nM
[2]
  apparent Kd: 25.7 nM

## ACAUGAGGAUCACCCAUGUAAAAUUAAGAAGGUAGAUACUUGAGGAUCACCCAUGUACAUGGGACUAAGGAUAUUAUAAUAAUU
[1]
  apparent Kd: 55.7 nM
[2]
  apparent Kd: 49.1 nM

## AACAGUCUAGAGGAUAUGCUGGAUUAAAAUCUGGCAGAAGGCUGGACAUGAGGAUCACCCAUGUAAAUACUACC
[3]
  apparent Kd: 33.6 nM
[4]
  apparent Kd: 162 nM

## GUUUUGGGAGGAUAUAUGUGGAUUAUUUUUGUAUGUUGUUUACAUGAGGAUCACCCAUGUAGAAGGUCUAGAGC
[3]
  apparent Kd: 102 nM
[4]
  apparent Kd: 211 nM

## AAGUGUGCCUAGGAUAUGUUCGGCCAAGGUCAUACAGAAGGAGGCACAUGAGGAUCACCCAUGUAGUGUCCAAC
[3]
  apparent Kd: 118 nM
[4]
  apparent Kd: 29.4 nM

## UGUUGUAUUACAGGAUAUCUAUUAUGUUUAUUUAGAGAAGGGUAUUCACAUGAGGAUCACCCAUGUAUAUACGAGGAAGUUGUG
[1]
  apparent Kd: 54.8 nM
[2]
  apparent Kd: 56.2 nM

## AGAAACUACGAGAAGGACAUGUAAAAUGCCGCAAACAUGAGGAUCACCCAUGUAGGAUAUCGUAGUUUCAGGAUCGUGAGAUCA
[3]
  apparent Kd: 6.59 nM
[4]
  apparent Kd: 18.1 nM

## CCCUCACAUGAGGAUCACCCAUGUCAGGAUAUCUAGUCAGAUAGUGUAGCACUAAUGAAGAGAAGGGACGUAUA
[3]
  apparent Kd: 18.2 nM
[4]
  apparent Kd: 23.9 nM

## AAUAAGCAAGGAUAUACGACGCAGAGCGUCAGUGGGCGAUGACAUGAGGAUCACCCAUGUAGAAGGUGCACAUC
[3]
  apparent Kd: 93.9 nM
[4]
  apparent Kd: 208 nM
